For data set [1], the target named is T1, Mitogen-activated protein kinase 14 (Homo sapiens, UniProt Q16539). Description: Inhibition of p38alpha assessed as phosphorylation of […] after 60 mins by fluorescence assay. The gist of the method: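 Cascade assay in which activated p38α (6 pM final) activates unactivated MK2 (1 nM), which phosphorylates FITC-labelled Hsp27 peptide (1 nM) with […]. Inhibitor 0.2–10,000 nM. Room temperature, 60 min, EDTA quench. Phospho-peptide quantified by Caliper LabChip; IC50.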

The subject of another data set is PBMC. As to the kind of experiment: Antiinflammatory activity in human PBMC assessed as inhibition of LPS-induced TNFalpha production treated 1 hr before LPS challenge measured after 18 hrs. Type of data set: functional, cell-based. The method, boiled down: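 PBMCs isolated by Ficoll from heparinized blood of two healthy donors, in DMEM with 5% endotoxin-free FBS, 2.5 × 10⁵ cells/well. Pretreated 1 h with compound (0.0001–25 µM range), then stimulated 18 h with 22 ng/ml LPS. Final DMSO 0.25%. Secreted TNFα measured by MSD; IC50 reported.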

Data set [2] is described as follows: Metabolic stability in human liver microsomes assessed as compound remaining at 2 uM after 45 mins by LC/MS analysis. The conditions noted are these: read-out: Stability. The format is ADME, Microsome. (Liver microsomes are vesicles of endoplasmic reticulum, rich in cytochrome P450 enzymes.)
A short description of data set [3]: Metabolic stability in rat liver microsomes assessed as compound remaining at 2 uM after 45 mins by LC/MS analysis. Type of data set: ADME, Microsome. Conditions: read-out: Stability.
Data set [4] relates to Rattus norvegicus. As to the kind of experiment: Antiinflammatory activity in Lewis rat assessed as inhibition of LPS-induced TNFalpha production at 15 mg/kg, po administered 4 hrs before LPS challenge by ELISA.
The target in data set [5] is Tyrosine-protein kinase BTK (Homo sapiens) (UniProt Q06187). Description: Inhibition of BTK at 10 uM.
A short description of data set [6]: Clearance in iv and po dosed Sprague-Dawley rat. Type of data set: ADME, organism-based. The conditions noted are these: in vivo.
The nature of data set [7]: Half life in iv and po dosed Sprague-Dawley rat. Type of data set: ADME, organism-based. Conditions: in vivo.
Data set [8] is described as follows: Bioavailability in Sprague-Dawley rat at 5 mg/kg, po. Type of data set: ADME, organism-based. The conditions noted are these: in vivo.
For data set [9], the system named is Rattus norvegicus. Description: Antiinflammatory activity in Lewis rat assessed as inhibition of LPS-induced TNFalpha production at 5 mg/kg, po administered 4 hrs before LPS challenge by ELISA. The format is functional. The method, boiled down: (§1)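 Adult male Lewis rats (225–250 g), fasted 18 h with free access to water. Compound or vehicle given by oral gavage (1 mL). LPS (E. coli 0111:B4) given 1 mg/kg i.v. in saline 2, 4 or 6 h later. Serum taken by cardiac puncture 90 min after LPS. TNFα quantified against a recombinant rat TNF standard curve with a four-parameter fit. Two vehicle groups per experiment, three experiments.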
(In general: An ELISA detects its analyte on a solid surface through an enzyme-linked reagent.)

Data set [10] can be described thus: Solubility of the compound. Type of data set: physicochemical.
Data set [11] deals with Rattus norvegicus. Description: Antiarthritic activity in Lewis rat assessed as inhibition of streptococal cell wall-induced increase of paw volume at 60 mg/kg, po qd for 10 days administered 10 days after streptococal cell wall challenge by displacement plethysmometer analysis. The format is functional. The conditions noted are these: 240 h. The gist of the method:
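Female Lewis rats given intraperitoneal group A streptococcal cell wall peptidoglycan-polysaccharide ([…] bodyweight). Only animals developing the acute phase were treated. Oral gavage (0.5 mL) daily from day 10 to day 21 post-SCW, with methylcellulose/Tween 20 vehicle as comparison. Four to eight animals per group, two paw volumes per animal. Paw volume measured on day 21 by water displacement plethysmometer.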

Data set [12] addresses Cyclin-dependent kinase 2 (Homo sapiens) (UniProt P24941). As to the kind of experiment: Inhibition of CDK2 at 10 uM.
In data set [13] the target is Aurora kinase A (Homo sapiens) (UniProt O14965). As to the kind of experiment: Inhibition of AURKA at 10 uM.
For data set [14], the target named is Epidermal growth factor receptor (Homo sapiens) (UniProt P00533). As to the kind of experiment: Inhibition of EGFR at 10 uM.
The target in data set [15] is Vascular endothelial growth factor receptor 1 (Homo sapiens) (UniProt P17948). As to the kind of experiment: Inhibition of FLT1 at 10 uM.
Data set [16] concerns the target Mitogen-activated protein kinase 3 (Homo sapiens) (UniProt P27361). As to the kind of experiment: Inhibition of ERK1 at 10 uM.
The target in data set [17] is Serine/threonine-protein kinase mTOR (Homo sapiens) (UniProt P42345). Description: Inhibition of mTOR at 10 uM.
In data set [18] the target is Inhibitor of nuclear factor kappa-B kinase subunit beta (Homo sapiens) (UniProt O14920). As to the kind of experiment: Inhibition of IKK-beta at 10 uM.
Data set [19] deals with Interleukin-1 receptor-associated kinase 4 (Homo sapiens) (UniProt Q9NWZ3). As to the kind of experiment: Inhibition of IRAK4 at 10 uM.
Data set [20] deals with Tyrosine-protein kinase JAK1 (Homo sapiens) (UniProt P23458). Description: Inhibition of JAK1 at 10 uM.
Data set [21] has as its target Tyrosine-protein kinase JAK2 (Homo sapiens) (UniProt O60674). Description: Inhibition of JAK2 at 10 uM.
Data set [22] has as its target Tyrosine-protein kinase JAK3 (Homo sapiens) (UniProt P52333). Description: Inhibition of JAK3 at 10 uM.
For data set [23], the target named is Non-receptor tyrosine-protein kinase TYK2 (Homo sapiens) (UniProt P29597). As to the kind of experiment: Inhibition of TYK2 at 10 uM.
Data set [24] addresses Vascular endothelial growth factor receptor 2 (Homo sapiens) (UniProt P35968). Description: Inhibition of VEGFR2 at 10 uM.
Data set [25] deals with Tyrosine-protein kinase Lck (Homo sapiens) (UniProt P06239). Description: Inhibition of LCK at 10 uM.
In data set [26] the target is Dual specificity mitogen-activated protein kinase kinase 1 (Homo sapiens) (UniProt Q02750). Description: Inhibition of MEK1 at 10 uM.
Data set [27] deals with Mitogen-activated protein kinase 13 (Homo sapiens) (UniProt O15264). Description: Inhibition of p38delta at 10 uM.
Data set [28] concerns the target Mitogen-activated protein kinase 12 (Homo sapiens) (UniProt P53778). Description: Inhibition of p38-gamma at 10 uM.
A short description of data set [29]: Inhibition of JNK at 10 uM.
The target of data set [30] is MAP kinase-activated protein kinase 2 (Homo sapiens) (UniProt P49137). Description: Inhibition of MK2 at 10 uM.
Data set [31] addresses High affinity nerve growth factor receptor (Homo sapiens) (UniProt P04629). As to the kind of experiment: Inhibition of TRKA at 10 uM.
Data set [32] can be described thus: Inhibition of PDGFR at 10 uM.
Data set [33] concerns the target RAF proto-oncogene serine/threonine-protein kinase (Homo sapiens) (UniProt P04049). Description: Inhibition of c-RAF at 10 uM.
Data set [34] deals with Rho-associated protein kinase 1 (Homo sapiens) (UniProt Q13464). Description: Inhibition of ROCK1 at 10 uM.
For data set [35], the target named is Rho-associated protein kinase 2 (Homo sapiens) (UniProt O75116). Description: Inhibition of ROCK2 at 10 uM.
The target of data set [36] is Tyrosine-protein kinase ZAP-70 (Homo sapiens) (UniProt P43403). Description: Inhibition of ZAP70 at 10 uM.
For data set [37], the target named is T1, Mitogen-activated protein kinase 14. Description: Inhibition of p38alpha at 10 uM.
Data set [38] has as its target Mitogen-activated protein kinase 11 (Homo sapiens) (UniProt Q15759). As to the kind of experiment: Inhibition of p38beta at 10 uM.
Data set [39] is described as follows: Bioavailability in Sprague-Dawley rat po as suspension. The conditions noted are these: in vivo.
In data set [40] the test system is Rattus norvegicus. As to the kind of experiment: Antiinflammatory activity in Lewis rat assessed as inhibition of LPS-induced TNFalpha production at 20 mg/kg, po administered 2 hrs before LPS challenge by ELISA. Type of data set: functional. The method, boiled down:
as §1

Data set [41] is described as follows: Bioavailability in iv and po dosed Sprague-Dawley rat. Type of data set: ADME, organism-based. Conditions: in vivo.
Data set [42] concerns Rattus norvegicus. As to the kind of experiment: Antiinflammatory activity in Lewis rat assessed as inhibition of LPS-induced TNFalpha production at 5 mg/kg, po administered 6 hrs before LPS challenge by ELISA. Type of data set: functional. The method, boiled down:
as §1

Each structure is given as a SMILES string. Active and inactive are the calls of the source.

By IC50 is commonly meant the concentration that inhibits the measured activity by half. One may read the inhibition in vivo as the share of the control response that was lost under treatment. By inhibition is commonly meant the share of the control response that was lost under treatment. As usually defined, the half-life is the time needed for the level to fall by half in the phase considered. What is called bioavailability is the share of a dose that reaches the circulation, judged against a reference dose that is usually intravenous. Read a high bioavailability as good availability. What is called solubility is how much of the substance goes into solution per volume. Low readings indicate a poorly soluble substance, high ones a readily soluble substance.

T1 sequence (Q16539 whole entry): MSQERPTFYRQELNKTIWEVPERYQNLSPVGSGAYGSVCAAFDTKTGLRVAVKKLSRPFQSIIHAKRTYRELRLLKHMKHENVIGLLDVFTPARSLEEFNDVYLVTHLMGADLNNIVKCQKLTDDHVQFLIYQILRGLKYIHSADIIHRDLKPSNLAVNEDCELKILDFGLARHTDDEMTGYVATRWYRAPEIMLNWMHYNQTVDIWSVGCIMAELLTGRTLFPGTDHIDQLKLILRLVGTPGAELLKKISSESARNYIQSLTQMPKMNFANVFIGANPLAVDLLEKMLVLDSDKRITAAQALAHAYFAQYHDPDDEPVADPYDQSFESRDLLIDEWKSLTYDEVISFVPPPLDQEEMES
Sequence of Interleukin-1 receptor-associated kinase 4 (Homo sapiens) (Q9NWZ3 whole entry): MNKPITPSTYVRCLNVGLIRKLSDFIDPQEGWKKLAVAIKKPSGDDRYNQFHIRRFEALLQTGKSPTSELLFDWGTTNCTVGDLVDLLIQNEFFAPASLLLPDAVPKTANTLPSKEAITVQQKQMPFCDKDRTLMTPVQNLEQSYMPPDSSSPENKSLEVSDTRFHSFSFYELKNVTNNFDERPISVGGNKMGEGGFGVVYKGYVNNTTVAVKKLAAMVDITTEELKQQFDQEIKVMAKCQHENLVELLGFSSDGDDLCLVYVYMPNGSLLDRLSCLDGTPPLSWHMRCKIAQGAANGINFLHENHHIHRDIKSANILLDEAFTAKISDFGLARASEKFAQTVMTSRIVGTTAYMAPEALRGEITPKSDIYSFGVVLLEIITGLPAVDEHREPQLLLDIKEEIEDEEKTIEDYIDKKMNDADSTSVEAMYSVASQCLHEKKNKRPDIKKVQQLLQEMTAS
Sequence of Tyrosine-protein kinase JAK2 (Homo sapiens) (O60674 whole entry): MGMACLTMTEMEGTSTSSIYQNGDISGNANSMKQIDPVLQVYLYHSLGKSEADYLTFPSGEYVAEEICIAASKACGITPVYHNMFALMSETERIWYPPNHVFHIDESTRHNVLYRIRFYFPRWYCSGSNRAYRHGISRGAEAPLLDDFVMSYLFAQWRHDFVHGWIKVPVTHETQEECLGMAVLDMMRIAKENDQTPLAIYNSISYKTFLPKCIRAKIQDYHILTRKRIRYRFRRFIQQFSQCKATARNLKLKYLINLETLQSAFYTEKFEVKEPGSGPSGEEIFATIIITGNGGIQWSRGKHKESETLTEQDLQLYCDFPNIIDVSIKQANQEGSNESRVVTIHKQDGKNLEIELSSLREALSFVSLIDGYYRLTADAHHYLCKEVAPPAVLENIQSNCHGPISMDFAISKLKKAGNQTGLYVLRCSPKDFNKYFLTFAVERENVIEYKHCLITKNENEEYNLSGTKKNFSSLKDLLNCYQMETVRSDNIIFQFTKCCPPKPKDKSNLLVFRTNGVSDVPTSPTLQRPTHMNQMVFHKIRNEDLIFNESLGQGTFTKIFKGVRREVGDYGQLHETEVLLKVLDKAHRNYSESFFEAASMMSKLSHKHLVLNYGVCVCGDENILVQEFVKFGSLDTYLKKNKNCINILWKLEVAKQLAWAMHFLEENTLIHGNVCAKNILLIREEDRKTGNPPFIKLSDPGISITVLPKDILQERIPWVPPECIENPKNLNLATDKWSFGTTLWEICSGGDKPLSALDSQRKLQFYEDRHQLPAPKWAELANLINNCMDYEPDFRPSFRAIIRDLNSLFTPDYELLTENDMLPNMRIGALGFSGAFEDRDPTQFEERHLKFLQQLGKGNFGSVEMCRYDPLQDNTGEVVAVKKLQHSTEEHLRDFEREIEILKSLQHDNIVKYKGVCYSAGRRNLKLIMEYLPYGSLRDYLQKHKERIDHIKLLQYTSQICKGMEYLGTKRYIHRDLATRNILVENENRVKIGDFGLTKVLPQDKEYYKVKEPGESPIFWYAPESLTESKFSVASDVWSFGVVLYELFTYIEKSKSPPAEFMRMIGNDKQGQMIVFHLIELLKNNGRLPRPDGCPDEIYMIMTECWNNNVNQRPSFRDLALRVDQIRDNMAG
Sequence of Epidermal growth factor receptor (Homo sapiens) (P00533 whole entry): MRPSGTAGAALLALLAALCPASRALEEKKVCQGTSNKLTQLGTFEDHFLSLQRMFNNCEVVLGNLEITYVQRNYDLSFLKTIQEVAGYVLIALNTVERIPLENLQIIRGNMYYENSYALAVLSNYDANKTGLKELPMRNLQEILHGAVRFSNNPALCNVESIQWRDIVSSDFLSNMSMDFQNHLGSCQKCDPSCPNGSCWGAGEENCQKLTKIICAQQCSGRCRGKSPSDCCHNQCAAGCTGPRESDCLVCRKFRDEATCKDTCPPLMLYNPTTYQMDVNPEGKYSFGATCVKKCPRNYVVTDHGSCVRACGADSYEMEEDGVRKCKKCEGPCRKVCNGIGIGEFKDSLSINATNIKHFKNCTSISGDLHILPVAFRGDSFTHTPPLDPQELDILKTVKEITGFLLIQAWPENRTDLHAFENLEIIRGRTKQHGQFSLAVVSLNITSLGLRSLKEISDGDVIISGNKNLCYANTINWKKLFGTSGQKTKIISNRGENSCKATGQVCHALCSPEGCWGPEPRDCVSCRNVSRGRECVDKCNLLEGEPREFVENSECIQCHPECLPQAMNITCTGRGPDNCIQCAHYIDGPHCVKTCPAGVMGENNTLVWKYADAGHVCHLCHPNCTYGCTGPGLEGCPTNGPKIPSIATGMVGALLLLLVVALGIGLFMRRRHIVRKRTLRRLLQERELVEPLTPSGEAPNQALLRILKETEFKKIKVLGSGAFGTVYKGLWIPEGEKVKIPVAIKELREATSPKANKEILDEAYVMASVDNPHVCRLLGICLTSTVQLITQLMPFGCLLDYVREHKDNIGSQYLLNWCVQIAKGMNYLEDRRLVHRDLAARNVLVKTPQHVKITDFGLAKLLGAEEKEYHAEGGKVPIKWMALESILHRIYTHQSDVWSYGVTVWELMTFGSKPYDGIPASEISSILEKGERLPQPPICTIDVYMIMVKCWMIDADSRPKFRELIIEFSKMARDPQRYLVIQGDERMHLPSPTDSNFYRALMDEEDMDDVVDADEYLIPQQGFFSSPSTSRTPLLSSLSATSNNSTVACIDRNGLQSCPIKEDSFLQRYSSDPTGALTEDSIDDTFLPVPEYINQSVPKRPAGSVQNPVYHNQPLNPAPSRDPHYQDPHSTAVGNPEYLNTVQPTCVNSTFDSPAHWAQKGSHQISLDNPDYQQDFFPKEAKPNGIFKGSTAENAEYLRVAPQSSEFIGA
Sequence of Tyrosine-protein kinase ZAP-70 (Homo sapiens) (P43403 whole entry): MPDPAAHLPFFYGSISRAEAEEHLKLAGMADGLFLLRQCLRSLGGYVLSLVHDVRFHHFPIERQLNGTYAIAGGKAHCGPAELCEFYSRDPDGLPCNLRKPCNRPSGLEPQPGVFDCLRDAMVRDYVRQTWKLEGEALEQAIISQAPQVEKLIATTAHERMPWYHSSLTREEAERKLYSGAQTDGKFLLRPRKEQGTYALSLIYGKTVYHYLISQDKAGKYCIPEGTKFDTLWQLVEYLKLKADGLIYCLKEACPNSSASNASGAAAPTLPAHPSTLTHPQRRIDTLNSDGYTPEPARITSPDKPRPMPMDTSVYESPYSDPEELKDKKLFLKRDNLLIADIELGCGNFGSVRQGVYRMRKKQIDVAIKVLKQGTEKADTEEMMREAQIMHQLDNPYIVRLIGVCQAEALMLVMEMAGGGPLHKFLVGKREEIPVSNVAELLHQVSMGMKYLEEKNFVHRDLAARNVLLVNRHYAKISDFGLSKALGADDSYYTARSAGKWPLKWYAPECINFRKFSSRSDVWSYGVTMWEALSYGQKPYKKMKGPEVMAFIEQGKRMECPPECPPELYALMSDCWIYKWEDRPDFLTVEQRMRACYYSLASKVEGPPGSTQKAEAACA
Sequence of RAF proto-oncogene serine/threonine-protein kinase (Homo sapiens) (P04049 whole entry): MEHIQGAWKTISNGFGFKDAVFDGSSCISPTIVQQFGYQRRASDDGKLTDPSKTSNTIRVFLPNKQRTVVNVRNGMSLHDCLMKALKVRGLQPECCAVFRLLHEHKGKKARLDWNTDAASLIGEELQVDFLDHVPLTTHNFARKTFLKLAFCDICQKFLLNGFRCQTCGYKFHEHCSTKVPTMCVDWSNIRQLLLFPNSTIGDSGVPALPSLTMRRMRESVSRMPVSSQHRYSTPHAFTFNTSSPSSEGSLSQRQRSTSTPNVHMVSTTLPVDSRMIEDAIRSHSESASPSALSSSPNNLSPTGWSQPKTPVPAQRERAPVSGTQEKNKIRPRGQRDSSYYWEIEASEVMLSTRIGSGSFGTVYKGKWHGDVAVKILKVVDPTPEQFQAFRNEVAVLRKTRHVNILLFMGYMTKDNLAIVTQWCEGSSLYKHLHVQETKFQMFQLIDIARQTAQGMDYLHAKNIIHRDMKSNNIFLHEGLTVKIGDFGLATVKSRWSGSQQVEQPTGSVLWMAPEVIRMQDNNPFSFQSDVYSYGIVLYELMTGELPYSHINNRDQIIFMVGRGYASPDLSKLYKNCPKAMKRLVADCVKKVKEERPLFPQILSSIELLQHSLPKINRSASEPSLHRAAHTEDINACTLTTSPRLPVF
Sequence of MAP kinase-activated protein kinase 2 (Homo sapiens) (P49137 whole entry, looked up): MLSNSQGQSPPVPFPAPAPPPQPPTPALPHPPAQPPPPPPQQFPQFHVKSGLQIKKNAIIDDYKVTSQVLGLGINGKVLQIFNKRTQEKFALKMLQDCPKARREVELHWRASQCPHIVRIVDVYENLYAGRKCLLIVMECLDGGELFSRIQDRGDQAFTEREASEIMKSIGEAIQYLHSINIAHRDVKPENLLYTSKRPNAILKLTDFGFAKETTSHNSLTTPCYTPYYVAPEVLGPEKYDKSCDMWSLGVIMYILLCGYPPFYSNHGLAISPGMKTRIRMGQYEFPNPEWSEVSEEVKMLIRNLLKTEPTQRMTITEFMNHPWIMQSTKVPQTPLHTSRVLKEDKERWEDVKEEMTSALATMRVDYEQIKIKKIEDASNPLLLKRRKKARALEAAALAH

`CN(C)Cc1cc(OCc2ccc(F)cc2F)c(Br)c(=O)n1-c1c(F)cccc1F`: the IC50 in [1] amounted to 6 nM; in the data set on PBMC, 50 nM. Moreover, the remaining at 0.75 h, 2 µM in [2] and in [3] was 0% in each case. In the data set on Rattus norvegicus [4], the inhibition in vivo at 15 mg/kg is 69%.

Regarding `Cc1cc(OCc2ccc(F)cc2F)c(Br)c(=O)n1-c1cccc(C(N)=O)c1`, the inhibition in data set [5], in data set [12], in data set [13], in [14], in data set [15] and in data set [16] was below 50% each time. The inhibition in [17], in data set [18], in data set [19], in [20], in [21] and in data set [22] was below 50% each time. Moreover, the inhibition in [23], in [24], in data set [25], in data set [26], in data set [27] and in data set [28] was below 50% in each case. The inhibition in [29], in data set [30], in data set [31], in data set [32], in data set [33] and in data set [34] was below 50% throughout. Besides, the inhibition in data set [35] and in data set [36] was below 50% each time. For the same molecule, the IC50 in data set [1] was 12 nM; with PBMC, 64 nM. Moreover, the values for the remaining at 0.75 h, 2 µM in [2] and in data set [3] were 100% and 97%, respectively. The clearance in data set [6] was found to be 9.34 mL/min/kg. Further, the half-life in data set [7] was 3.4 h. The bioavailability turned out to be 93% in data set [8] and 7% in [39]. Also, in the data set on Rattus norvegicus [9], the inhibition in vivo at 5 mg/kg was 89%. Besides, the solubility in [10] is below 10 µg/mL. For the same molecule, in the data set on Rattus norvegicus [11], the inhibition in vivo at 60 mg/kg came to 40%. In addition, the inhibition result in [37] and in data set [38] was “Active” in each case.

For `Cc1cccc(C)c1-n1c(C)cc(OCc2ccc(F)cc2F)c(Br)c1=O`, the IC50 in data set [1] turned out to be 2 nM; in the data set on PBMC, 25 nM. In addition, the remaining at 0.75 h, 2 µM in data set [2] amounted to 3%; in data set [3], 1%. Also, in the data set on Rattus norvegicus [40], the inhibition in vivo at 20 mg/kg is 66%.

On to `Cc1cc(OCc2ccc(F)cc2F)c(Cl)c(=O)n1-c1c(F)cccc1F`, for which the IC50 in [1] worked out at 4 nM; in the data set on PBMC, 17 nM. For the same molecule, the remaining at 0.75 h, 2 µM in [2] is 74%; in [3], 87%. This molecule also had a clearance in data set [6] of 12.8 mL/min/kg. This molecule also showed a half-life in data set [7] of 1.8 h. Moreover, the bioavailability in [41] amounted to 21%. Further, the inhibition in vivo at 5 mg/kg in the data set on Rattus norvegicus [42] amounted to 83%. The molecule also returned a solubility in data set [10] below 10 µg/mL.

Source of the values: ChEMBL document CHEMBL1795280, “Design, synthesis and activity of a potent, selective series of N-aryl pyridinone inhibitors of p38 kinase” (Bioorg Med Chem Lett, 2011).
